Test results from ChEMBL document CHEMBL5344453, “Selective Recognition of c-KIT 1 G-Quadruplex by Structural Tuning of Heteroaromatic Scaffolds and Side Chains” (ACS Med Chem Lett, 2024).

Assays:
Quadruplex DNA [1] = assay: Stabilization of G-quadruplex c-KIT2 5-FAM-GGGCGGGCGCGAGGGAGGGG-TAMRA-3 (unknown origin) assessed as change in melting temperature at 1 uM incubated for 1 hr in dark condition by FRET-based melting assay; assay type: nucleic-acid assay
In short: (§1)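 FRET melting of dual-fluorophore-tagged oligonucleotides (200 nM) in 60 mM potassium cacodylate buffer, pH 7.4, with ligand at 1 μM; ΔTm taken against the ligand-free oligonucleotide Tm as control.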

Quadruplex DNA [2] = assay: Stabilization of G-quadruplex h-TELO 5-FAM-TTGGGTTAGGGTTAGGGTTAGGGA-TAMRA-3 (unknown origin) assessed as change in melting temperature at 1 uM incubated for 1 hr in dark condition by FRET-based melting assay; assay type: nucleic-acid assay; in short: as §1
Quadruplex DNA [3] = assay: Stabilization of G-quadruplex c-MYC 5-FAM-TGGGGAGGGTGGGGAGGGTGGGGAAGG-TAMRA- 3 (unknown origin) assessed as change in melting temperature at 1 uM incubated for 1 hr in dark condition by FRET-based melting assay; assay type: nucleic-acid assay; in short: as §1
Quadruplex DNA [4] = assay: Stabilization of G-quadruplex BCL2 5-FAM-AGGGGCGGGCGCGGGAGGAAGGGGGCGGGAGCGGGGCTG-TAMRA-3 (unknown origin) assessed as change in melting temperature at 1 uM incubated for 1 hr in dark condition by FRET-based melting assay; assay type: nucleic-acid assay; in short: as §1
Quadruplex DNA [5] = assay: Stabilization of G-quadruplex VEGF 5-FAM-CGGGGCGGGCCGGGGGCGGGGT-TAMRA-3 (unknown origin) assessed as change in melting temperature at 1 uM incubated for 1 hr in dark condition by FRET-based melting assay; assay type: nucleic-acid assay; in short: as §1
Quadruplex DNA [6] = assay: Stabilization of calf thymus […] ds DNA 5-FAM-CAATCGGATCGAATTCGATCCGATTG-TAMRA-3 assessed as change in melting temperature at 1 uM incubated for 1 hr in dark condition by FRET-based melting assay; assay type: nucleic-acid assay; conditions: Bos taurus; in short: as §1
Quadruplex DNA [7] = assay: Stabilization of G-quadruplex c-KIT1 5-FAM-GGGAGGGCGCTGGGAGGAGGG-TAMRA-3 (unknown origin) assessed as change in melting temperature at 1 uM incubated for 1 hr in dark condition by FRET-based melting assay; assay type: nucleic-acid assay; in short: as §1
[8] = Reduction of c-MYC oncogene expression in human K562 cells transfected with c-MYC plasmid construct assessed as reduction in luciferase expression at 4 uM measured after 36 hrs by luciferase reporter assay; assay type: functional
In short: (§2)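 K562 cells transfected with luciferase-expressing plasmids carrying the promoter G-quadruplex sequence of c-KIT, c-MYC or BCL-2, then ligand-treated. Relative luciferase expression measured.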

K562 [9] = assay: Attenuation of proto-oncogene expression in human c-KIT-positive K562 cells assessed as reduction in BCL-2oncogene expression at 2 uM measured after 24 hrs by qRT-PCR analysis relative to control; assay type: functional
In short: (§3)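 K562 leukemia cells treated for 24 h. c-KIT, c-MYC and BCL-2 mRNA measured by qRT-PCR, with each gene normalized to 18s housekeeping gene expression. Reduction expressed relative to untreated cells.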

[10] = Reduction of c-KIT oncogene expression in human K562 cells transfected with c-KIT plasmid construct assessed as reduction in luciferase expression at 4 uM measured after 36 hrs by luciferase reporter assay; assay type: functional; in short: as §2
[11] = Reduction of c-KIT oncogene expression in human K562 cells transfected with c-KIT plasmid construct assessed as reduction in luciferase expression at 2 uM measured after 36 hrs by luciferase reporter assay; assay type: functional; in short: as §2
[12] = Reduction of BCL-2 oncogene expression in human K562 cells transfected with BCL-2 plasmid construct assessed as reduction in luciferase expression at 4 uM measured after 36 hrs by luciferase reporter assay; assay type: functional; in short: as §2
[13] = Reduction of BCL-2 oncogene expression in human K562 cells transfected with BCL-2 plasmid construct assessed as reduction in luciferase expression at 2 uM measured after 36 hrs by luciferase reporter assay; assay type: functional; in short: as §2
K562 [14] = assay: Attenuation of proto-oncogene expression in human c-KIT-positive K562 cells assessed as reduction in c-KIT oncogene expression at 4 uM measured after 24 hrs by qRT-PCR analysis relative to control; assay type: functional; in short: as §3
[15] = Reduction of c-KIT protein expression in human K562 cells at 2 uM measured after 24 hrs by Western blotting analysis relative to control; assay type: functional
In short: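 Lysates of treated K562 cells probed by Western blot for c-KIT protein, with GAPDH as housekeeping reference.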

K562 [16] = assay: Attenuation of proto-oncogene expression in human c-KIT-positive K562 cells assessed as reduction in BCL-2oncogene expression at 4 uM measured after 24 hrs by qRT-PCR analysis relative to control; assay type: functional; in short: as §3
K562 [17] = assay: Induction of DNA damage in human K562 cells assessed as cells exhibiting DNA damage at 5.5 uM incubated for 24 hrs by DNA damage assay (reference value: 10.8%); assay type: functional
K562 [18] = assay: Attenuation of proto-oncogene expression in human c-KIT-positive K562 cells assessed as reduction in c-MYC oncogene expression at 2 uM measured after 24 hrs by qRT-PCR analysis relative to control; assay type: functional; in short: as §3
K562 [19] = assay: Attenuation of proto-oncogene expression in human c-KIT-positive K562 cells assessed as reduction in c-KIT oncogene expression at 2 uM measured after 24 hrs by qRT-PCR analysis relative to control; assay type: functional; in short: as §3
[20] = Reduction of c-MYC oncogene expression in human K562 cells transfected with c-MYC plasmid construct assessed as reduction in luciferase expression at 2 uM measured after 36 hrs by luciferase reporter assay; assay type: functional; in short: as §2
K562 [21] = assay: Induction of DNA damage in human K562 cells assessed as cells exhibiting DNA damage at 11 uM incubated for 24 hrs by DNA damage assay (reference value: 10.8%); assay type: functional

SMILES	ΔTm (Quadruplex DNA [1]) [°C]	ΔTm (Quadruplex DNA [2]) [°C]	ΔTm (Quadruplex DNA [3]) [°C]	ΔTm (Quadruplex DNA [4]) [°C]	ΔTm (Quadruplex DNA [5]) [°C]	ΔTm (Quadruplex DNA [6]) [°C]	ΔTm (Quadruplex DNA [7]) [°C]	other results
O=C(Nc1ccc(-n2cc(-c3ccc4[nH]c5ccccc5c4c3)nn2)cc1)C1CCCN1 (stereo not drawn)	< 5.5	< 5.5	< 5.5	< 5.5	< 5.5	< 5.5	< 5.5	
C[n+]1ccc(-c2c3nc(c(-c4cc[n+](C)cc4)c4ccc([nH]4)c(-c4cc[n+](C)cc4)c4nc(c(-c5cc[n+](C)cc5)c5ccc2[nH]5)C=C4)C=C3)cc1.[Cl-].[Cl-].[Cl-].[Cl-] [TMPYP4 CHLORIDE]								inhibition at 4 µM [8]: 45.3%; inhibition at 2 µM (K562 [9]): 37%; inhibition at 4 µM [10]: 34.1%; inhibition at 2 µM [11]: 20.1%; inhibition at 4 µM [12]: 39.7%; inhibition at 2 µM [13]: 20.7%; inhibition at 4 µM (K562 [14]): 48%; inhibition at 2 µM [15]: 10%; inhibition at 4 µM (K562 [16]): 45%; Activity (K562 [17]): 27.6%; inhibition at 2 µM (K562 [18]): 11%; inhibition at 2 µM (K562 [19]): 30%; inhibition at 2 µM [20]: 24.4%; Activity (K562 [21]): 30.3%
CN(C)CCCn1cc(-c2ccc3oc4ccccc4c3c2)nn1	< 6	< 6	< 6	< 6	< 6	< 6	< 6	
Nc1nc(CC(=O)Nc2nc(CC(=O)NCCCn3cc(-c4ccc5oc6ccccc6c5c4)nn3)cs2)cs1	< 6	< 6	< 6	< 6	< 6	< 6	< 6	
O=C(Nc1ccc(-n2cc(-c3ccc4oc5ccccc5c4c3)nn2)cc1)C1CCCN1 (stereo not drawn)	< 6	< 6	< 6	< 6	< 6	< 6	< 6	
NCCCCC(N)C(=O)Nc1ccc(-n2cc(-c3ccc4oc5ccccc5c4c3)nn2)cc1 (stereo not drawn)	< 6	< 6	< 6	< 6	< 6	< 6	< 6	
NCCn1cc(-c2ccc3[nH]c4ccccc4c3c2)nn1	< 5.5	< 5.5	< 5.5	< 5.5	< 5.5	< 5.5	< 5.5	
NCCn1cc(-c2ccc3oc4ccccc4c3c2)nn1	< 6	< 6	< 6	< 6	< 6	< 6	< 6	
Nc1ccc(-n2cc(-c3ccc4oc5ccccc5c4c3)nn2)cc1	< 6	< 6	< 6	< 6	< 6	< 6	< 6	
Nc1nc(CC(=O)Nc2nc(CC(=O)NCCCn3cc(-c4ccc5[nH]c6ccccc6c5c4)nn3)cs2)cs1	< 5.5	< 5.5	< 5.5	< 5.5	< 5.5	< 5.5	< 5.5	
CN(C)CCCn1cc(-c2ccc3[nH]c4ccccc4c3c2)nn1	< 5.5	< 5.5	< 5.5	< 5.5	< 5.5	< 5.5	< 5.5	
Nc1ccc(-n2cc(-c3ccc4[nH]c5ccccc5c4c3)nn2)cc1	< 5.5	< 5.5	< 5.5	< 5.5	< 5.5	< 5.5	< 5.5	
NCCCCC(N)C(=O)Nc1ccc(-n2cc(-c3ccc4[nH]c5ccccc5c4c3)nn2)cc1 (stereo not drawn)	< 5.5	< 5.5	< 5.5	< 5.5	< 5.5	< 5.5	< 5.5	
